As usually defined, the IC50 is the concentration that inhibits the measured activity by half. A low value points to greater potency.

The target of series [1] is T1, Receptor tyrosine-protein kinase erbB-2 (Homo sapiens, UniProt P04626). The experiment in a line: Inhibition of erbB2 in NH3T3 cells. Format: cell-based. Summed up:
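NIH3T3 cells expressing a chimera of EGFR extracellular and erbB2 intracellular domains are plated, exposed to inhibitor for 2 h, then stimulated with human recombinant EGF for 15 min. Receptor phosphotyrosine read with HRP-PY-54 antibody and TMB, A450. IC50 is the mean of at least two experiments.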

The target of series [2] is Wee1-like protein kinase (Homo sapiens) (UniProt P30291). Kind of series: Inhibition of Wee1.
Series [3] deals with Epidermal growth factor receptor and ErbB2 (HER1 and HER2) (Homo sapiens) (UniProt P04626+P00533). The experiment in a line: Selectivity for erbB2 over EGFR. Format: protein assay. Summed up:
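Cell selectivity: IC50 ratio between two NIH3T3 lines run under identical conditions, one carrying human EGFR and one carrying the EGFR-extracellular/erbB2-intracellular chimera. Each line takes 2 h inhibitor, then 15 min human recombinant EGF. Phosphotyrosine measured with HRP-PY-54 and TMB at 450 nm.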

For series [4], the target named is T1, Receptor tyrosine-protein kinase erbB-2. Kind of series: Inhibition of erbB2 expressed in Sf9 cells. In outline: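 GST-tagged erbB2 intracellular domain (residues 675–1255) made in baculovirus/Sf9 and purified; ~15 ng enzyme phosphorylates poly(Glu,Tyr) with 1 mM ATP plus inhibitor over 6 min. Phosphotyrosine detected by HRP-PY-54 antibody and TMB, A450. IC50 is the mean of at least two experiments.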

Series [5] is described as follows: Permeability from apical to basolateral side of Caco-2 cell membrane. Format: ADME, cell-based. To be noted: human, read-out: permeability. A general note: Caco-2 monolayers are a common model of the intestinal barrier.
In series [6] the target is Platelet-derived growth factor receptor beta (Homo sapiens) (UniProt P09619). The experiment in a line: Inhibition of PDGFRB.
Series [7] deals with cAMP-dependent protein kinase (PKA) (Homo sapiens) (UniProt P22694+P17612+P22612). The experiment in a line: Inhibition of PKA. The format is protein assay.
In series [8] the target is T2, Tyrosine-protein kinase JAK3 (Homo sapiens) (UniProt P52333).
T2 sequence (whole entry): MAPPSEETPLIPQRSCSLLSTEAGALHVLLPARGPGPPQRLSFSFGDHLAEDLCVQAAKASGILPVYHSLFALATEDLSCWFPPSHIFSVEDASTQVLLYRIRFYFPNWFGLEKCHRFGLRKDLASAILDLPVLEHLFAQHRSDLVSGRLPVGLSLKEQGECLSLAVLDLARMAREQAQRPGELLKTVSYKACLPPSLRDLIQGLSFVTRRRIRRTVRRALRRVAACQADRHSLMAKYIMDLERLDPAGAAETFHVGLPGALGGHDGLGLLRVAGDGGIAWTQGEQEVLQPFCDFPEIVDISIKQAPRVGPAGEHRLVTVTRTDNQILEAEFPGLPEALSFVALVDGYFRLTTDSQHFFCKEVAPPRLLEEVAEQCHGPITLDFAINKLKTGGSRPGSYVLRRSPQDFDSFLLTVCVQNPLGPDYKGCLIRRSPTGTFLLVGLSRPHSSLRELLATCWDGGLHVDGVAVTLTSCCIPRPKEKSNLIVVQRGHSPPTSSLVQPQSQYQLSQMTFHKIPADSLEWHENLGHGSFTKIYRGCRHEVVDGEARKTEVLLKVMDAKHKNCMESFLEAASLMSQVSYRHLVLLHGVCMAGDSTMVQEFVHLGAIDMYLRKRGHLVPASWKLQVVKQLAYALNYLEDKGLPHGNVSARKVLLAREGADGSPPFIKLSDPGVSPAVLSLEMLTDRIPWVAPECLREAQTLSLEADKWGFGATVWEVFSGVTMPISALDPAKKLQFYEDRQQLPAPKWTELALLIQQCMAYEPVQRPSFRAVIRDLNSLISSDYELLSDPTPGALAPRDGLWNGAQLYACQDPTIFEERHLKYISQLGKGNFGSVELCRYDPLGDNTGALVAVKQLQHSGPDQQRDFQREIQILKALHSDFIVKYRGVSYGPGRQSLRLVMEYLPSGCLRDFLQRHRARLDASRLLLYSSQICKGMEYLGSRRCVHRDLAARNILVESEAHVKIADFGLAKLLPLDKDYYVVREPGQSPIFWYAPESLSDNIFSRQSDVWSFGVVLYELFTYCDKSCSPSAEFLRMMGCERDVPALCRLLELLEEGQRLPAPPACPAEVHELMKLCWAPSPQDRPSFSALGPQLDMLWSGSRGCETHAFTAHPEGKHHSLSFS
Kind of series: Inhibition of JAK3.

The target in series [9] is Cyclin-dependent kinase 2 (Homo sapiens) (UniProt P24941). The experiment in a line: Inhibition of CDK2.
Series [10] deals with Tyrosine-protein kinase Lck (Homo sapiens) (UniProt P06239). Kind of series: Inhibition of LCK.
Series [11] addresses Proto-oncogene tyrosine-protein kinase Src (Homo sapiens) (UniProt P12931). The experiment in a line: Inhibition of cSRC.
The target in series [12] is Insulin receptor (Homo sapiens) (UniProt P06213). Kind of series: Inhibition of IRK.
Sequence of Insulin receptor (Homo sapiens) (P06213 28-758 limits assumed): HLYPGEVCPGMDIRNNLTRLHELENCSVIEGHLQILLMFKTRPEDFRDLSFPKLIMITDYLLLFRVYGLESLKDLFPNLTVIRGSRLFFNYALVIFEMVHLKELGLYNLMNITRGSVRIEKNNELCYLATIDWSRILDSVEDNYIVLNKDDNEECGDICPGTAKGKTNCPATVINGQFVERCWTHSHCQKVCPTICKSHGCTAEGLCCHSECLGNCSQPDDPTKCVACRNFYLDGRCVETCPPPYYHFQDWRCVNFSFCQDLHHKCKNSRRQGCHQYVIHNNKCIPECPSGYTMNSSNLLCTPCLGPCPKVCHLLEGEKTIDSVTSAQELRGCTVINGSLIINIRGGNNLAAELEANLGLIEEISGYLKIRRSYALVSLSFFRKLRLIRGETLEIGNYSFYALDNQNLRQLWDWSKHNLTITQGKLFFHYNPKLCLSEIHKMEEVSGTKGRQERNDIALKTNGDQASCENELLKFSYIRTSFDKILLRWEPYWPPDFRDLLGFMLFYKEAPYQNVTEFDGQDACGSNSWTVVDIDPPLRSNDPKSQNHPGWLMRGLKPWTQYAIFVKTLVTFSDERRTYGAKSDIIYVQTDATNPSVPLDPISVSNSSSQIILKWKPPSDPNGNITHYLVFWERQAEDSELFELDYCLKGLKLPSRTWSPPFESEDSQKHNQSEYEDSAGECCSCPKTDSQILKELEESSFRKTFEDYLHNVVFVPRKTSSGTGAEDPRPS
Sequence of Insulin receptor (Homo sapiens) (P06213 763-1382 limits assumed): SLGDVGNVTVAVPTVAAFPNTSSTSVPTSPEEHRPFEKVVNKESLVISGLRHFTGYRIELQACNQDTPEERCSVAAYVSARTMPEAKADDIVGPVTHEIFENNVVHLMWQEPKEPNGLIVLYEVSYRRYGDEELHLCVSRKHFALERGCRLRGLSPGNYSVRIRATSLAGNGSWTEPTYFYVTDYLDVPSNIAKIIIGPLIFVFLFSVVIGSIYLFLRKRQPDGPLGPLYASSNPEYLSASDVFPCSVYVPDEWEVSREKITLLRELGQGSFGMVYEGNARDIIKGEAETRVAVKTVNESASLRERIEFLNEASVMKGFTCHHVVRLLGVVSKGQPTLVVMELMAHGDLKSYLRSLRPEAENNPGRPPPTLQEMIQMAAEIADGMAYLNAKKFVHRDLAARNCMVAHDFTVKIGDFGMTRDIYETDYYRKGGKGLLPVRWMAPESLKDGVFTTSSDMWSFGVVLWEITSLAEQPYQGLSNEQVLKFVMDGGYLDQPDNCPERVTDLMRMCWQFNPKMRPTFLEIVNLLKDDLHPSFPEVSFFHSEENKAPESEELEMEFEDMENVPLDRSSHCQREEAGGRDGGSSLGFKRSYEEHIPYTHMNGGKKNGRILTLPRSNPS
Series [13] addresses Tyrosine-protein kinase Fes/Fps (Homo sapiens) (UniProt P07332). Kind of series: Inhibition of FES.
Series [14] concerns the target Cyclin-dependent kinase 5 (Homo sapiens) (UniProt Q00535). The experiment in a line: Inhibition of CDK5.
The target in series [15] is Protein kinase C alpha type (Homo sapiens) (UniProt P17252). The experiment in a line: Inhibition of PKCalpha.
In series [16] the target is Insulin-like growth factor 1 receptor (Homo sapiens) (UniProt P08069). The experiment in a line: Inhibition of IGF1R.
Series [17] deals with Protein kinase C theta type (Homo sapiens) (UniProt Q04759). Kind of series: Inhibition of PKCtheta.
Sequence of Protein kinase C theta type (Homo sapiens) (Q04759 whole entry, looked up): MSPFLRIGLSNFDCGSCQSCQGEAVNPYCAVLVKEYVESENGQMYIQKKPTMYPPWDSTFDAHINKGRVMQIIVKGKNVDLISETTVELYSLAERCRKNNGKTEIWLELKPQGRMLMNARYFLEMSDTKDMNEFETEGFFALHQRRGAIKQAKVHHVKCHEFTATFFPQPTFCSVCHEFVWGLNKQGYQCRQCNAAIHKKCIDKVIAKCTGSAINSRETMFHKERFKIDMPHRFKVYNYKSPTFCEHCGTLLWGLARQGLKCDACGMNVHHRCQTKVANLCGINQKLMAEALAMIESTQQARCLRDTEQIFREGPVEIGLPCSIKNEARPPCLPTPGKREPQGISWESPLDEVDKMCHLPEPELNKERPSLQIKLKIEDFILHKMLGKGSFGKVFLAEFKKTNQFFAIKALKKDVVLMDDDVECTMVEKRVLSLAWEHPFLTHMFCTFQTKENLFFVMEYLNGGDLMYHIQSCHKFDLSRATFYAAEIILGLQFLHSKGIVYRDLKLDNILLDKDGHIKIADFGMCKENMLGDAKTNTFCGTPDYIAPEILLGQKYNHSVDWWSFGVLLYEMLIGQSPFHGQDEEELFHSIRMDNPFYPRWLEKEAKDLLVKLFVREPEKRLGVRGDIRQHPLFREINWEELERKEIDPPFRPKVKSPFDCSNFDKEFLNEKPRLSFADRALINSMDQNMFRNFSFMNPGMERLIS
In series [18] the target is Epidermal growth factor receptor (Homo sapiens) (UniProt P00533). The experiment in a line: Inhibition of EGFR.

T1 sequence (P04626 whole entry, the tested form may be a part): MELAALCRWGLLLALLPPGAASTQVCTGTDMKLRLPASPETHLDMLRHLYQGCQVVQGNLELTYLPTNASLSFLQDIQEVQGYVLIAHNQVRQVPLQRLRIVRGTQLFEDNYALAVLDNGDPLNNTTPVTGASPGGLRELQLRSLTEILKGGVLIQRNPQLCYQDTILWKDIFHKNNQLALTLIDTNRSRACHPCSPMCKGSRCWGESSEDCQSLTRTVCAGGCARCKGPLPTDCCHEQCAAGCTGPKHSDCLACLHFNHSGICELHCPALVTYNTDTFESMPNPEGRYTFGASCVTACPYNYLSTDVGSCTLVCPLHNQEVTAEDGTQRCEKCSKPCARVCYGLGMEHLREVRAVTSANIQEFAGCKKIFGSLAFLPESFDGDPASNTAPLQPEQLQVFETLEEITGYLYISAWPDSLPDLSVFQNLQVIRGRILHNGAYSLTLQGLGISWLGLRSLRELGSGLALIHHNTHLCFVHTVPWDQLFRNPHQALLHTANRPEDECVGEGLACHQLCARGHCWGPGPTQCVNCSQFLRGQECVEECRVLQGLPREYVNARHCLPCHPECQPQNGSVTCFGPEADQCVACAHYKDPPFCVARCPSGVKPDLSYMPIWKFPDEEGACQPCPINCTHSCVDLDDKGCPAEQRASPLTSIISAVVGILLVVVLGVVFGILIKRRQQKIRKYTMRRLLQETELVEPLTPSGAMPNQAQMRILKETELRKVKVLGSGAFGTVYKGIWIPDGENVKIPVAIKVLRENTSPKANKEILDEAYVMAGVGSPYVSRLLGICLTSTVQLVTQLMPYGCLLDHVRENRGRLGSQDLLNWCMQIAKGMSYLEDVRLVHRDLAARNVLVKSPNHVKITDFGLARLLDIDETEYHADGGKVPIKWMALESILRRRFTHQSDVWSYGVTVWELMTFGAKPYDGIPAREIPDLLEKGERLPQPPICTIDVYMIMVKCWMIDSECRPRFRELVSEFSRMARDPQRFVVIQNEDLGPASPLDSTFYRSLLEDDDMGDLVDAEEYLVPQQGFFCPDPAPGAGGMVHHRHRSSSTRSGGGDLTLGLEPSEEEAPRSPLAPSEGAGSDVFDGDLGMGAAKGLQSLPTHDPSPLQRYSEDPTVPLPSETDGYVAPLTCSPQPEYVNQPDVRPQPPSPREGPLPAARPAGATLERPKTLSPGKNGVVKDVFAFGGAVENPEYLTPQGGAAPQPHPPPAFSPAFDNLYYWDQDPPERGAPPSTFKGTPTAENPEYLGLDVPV
Sequence of Tyrosine-protein kinase Fes/Fps (Homo sapiens) (P07332 whole entry): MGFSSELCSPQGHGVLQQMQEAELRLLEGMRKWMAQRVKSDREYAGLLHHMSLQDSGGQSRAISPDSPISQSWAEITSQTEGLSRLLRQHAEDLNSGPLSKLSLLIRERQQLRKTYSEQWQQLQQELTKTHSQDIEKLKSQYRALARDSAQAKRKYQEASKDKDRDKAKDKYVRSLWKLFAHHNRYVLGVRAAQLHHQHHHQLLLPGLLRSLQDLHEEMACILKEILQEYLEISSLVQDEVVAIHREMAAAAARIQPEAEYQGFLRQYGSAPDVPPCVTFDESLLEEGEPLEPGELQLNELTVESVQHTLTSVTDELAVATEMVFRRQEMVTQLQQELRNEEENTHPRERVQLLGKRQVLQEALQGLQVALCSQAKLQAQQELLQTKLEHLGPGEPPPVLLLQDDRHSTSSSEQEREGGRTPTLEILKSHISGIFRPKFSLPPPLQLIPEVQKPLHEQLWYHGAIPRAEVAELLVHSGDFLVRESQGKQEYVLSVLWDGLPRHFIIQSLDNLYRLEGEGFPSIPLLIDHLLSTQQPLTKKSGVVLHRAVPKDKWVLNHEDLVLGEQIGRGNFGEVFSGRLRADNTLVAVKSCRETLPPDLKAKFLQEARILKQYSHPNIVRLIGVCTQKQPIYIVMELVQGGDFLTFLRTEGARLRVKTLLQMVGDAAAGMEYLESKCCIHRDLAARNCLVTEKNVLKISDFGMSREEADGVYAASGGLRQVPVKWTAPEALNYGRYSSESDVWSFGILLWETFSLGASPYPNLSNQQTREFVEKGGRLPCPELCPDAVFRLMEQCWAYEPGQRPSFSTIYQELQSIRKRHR
Sequence of Proto-oncogene tyrosine-protein kinase Src (Homo sapiens) (P12931 2-536 limits assumed): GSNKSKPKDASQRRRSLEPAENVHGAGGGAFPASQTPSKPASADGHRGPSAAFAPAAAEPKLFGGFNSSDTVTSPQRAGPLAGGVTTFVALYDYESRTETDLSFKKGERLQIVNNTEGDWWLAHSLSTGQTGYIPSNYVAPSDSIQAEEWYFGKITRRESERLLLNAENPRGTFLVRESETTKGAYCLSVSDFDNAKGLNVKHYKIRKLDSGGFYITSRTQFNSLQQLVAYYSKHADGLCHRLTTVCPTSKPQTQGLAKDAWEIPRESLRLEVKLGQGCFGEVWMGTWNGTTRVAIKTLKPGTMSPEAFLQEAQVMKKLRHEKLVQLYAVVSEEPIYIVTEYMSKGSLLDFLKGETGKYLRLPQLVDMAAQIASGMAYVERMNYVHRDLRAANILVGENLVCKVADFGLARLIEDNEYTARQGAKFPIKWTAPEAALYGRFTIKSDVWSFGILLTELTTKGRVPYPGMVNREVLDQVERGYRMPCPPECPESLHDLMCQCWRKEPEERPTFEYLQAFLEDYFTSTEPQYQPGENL
Sequence of Cyclin-dependent kinase 5 (Homo sapiens) (Q00535 whole entry, looked up): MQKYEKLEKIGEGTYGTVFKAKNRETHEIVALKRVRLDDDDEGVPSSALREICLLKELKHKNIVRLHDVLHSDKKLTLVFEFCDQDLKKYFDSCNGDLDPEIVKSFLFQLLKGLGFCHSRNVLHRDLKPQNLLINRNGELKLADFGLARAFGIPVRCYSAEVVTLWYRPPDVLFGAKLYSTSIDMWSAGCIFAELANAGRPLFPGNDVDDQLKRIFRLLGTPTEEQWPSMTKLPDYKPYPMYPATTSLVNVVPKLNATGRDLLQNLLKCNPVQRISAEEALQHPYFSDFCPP

Regarding `Cc1cc(Nc2ncnc3cnc(N4CCOCC4)cc23)ccc1Oc1ccc(C(=O)NCC(C)(C)C)cc1`, the IC50 worked out at 24 nM in [1] and 21 nM in [4]. For the same molecule, the Activity in [2], in series [6], in series [7], in [8], in series [9] and in [10] was > 10 µM in each case. In addition, the Activity in [11], in series [12], in series [13], in series [14], in series [15] and in series [16] was > 10 µM throughout. Further, the Activity in series [17] and in series [18] was > 10 µM in each case. For the same molecule, the Selectivity ratio in series [3] is > 410. Further, the Papp A→B in [5] is 15.4 ×10⁻⁶ cm/s.

The record behind these values is ChEMBL document CHEMBL1144645, “The discovery of highly selective erbB2 (Her2) inhibitors for the treatment of cancer” (Bioorg Med Chem Lett, 2007).
